# Active and inactive are the calls of the source. The calls are words filed in the database; no cut-off is given here.
# How the values were obtained:
# Candida albicans = assay: Antifungal activity against Candida albicans ATCC 90028 assessed as diameter of zone inhibition incubated for 24 hrs by CLSI disc diffusion method; type: functional
# Procedure, shortened: (§1)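 Yeast disc diffusion on Mueller-Hinton agar supplemented with 2% glucose and 0.5 mg/L methylene blue. Compounds in DMSO. Yeasts subcultured on Sabouraud dextrose agar before testing. Zones read after 35 °C, 24 h.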
# Klebsiella pneumoniae = details: ATCC 13883
# Staphylococcus aureus = assay: Antibacterial activity against Staphylococcus aureus ATCC 6538P assessed as diameter of zone inhibition measured after 18 hrs by CLSI disc diffusion method; type: functional
# Procedure, shortened: (§2)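 Disc diffusion on Mueller-Hinton II agar. Compounds dissolved in DMSO. Strains stored at -80 °C and subcultured twice on tryptic soy agar before testing. Inhibition zones read after 35 °C, 18 h.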
# Candida tropicalis = assay: Antifungal activity against Candida tropicalis IBA 171 assessed as diameter of zone inhibition incubated for 24 hrs by CLSI disc diffusion method; type: functional; procedure, shortened: as §1
# [1] = Dissociation constant, pKa1 of compound in 0.1 M NaOH by potentiometric analysis; type: physicochemical
# Saccharomyces cerevisiae = assay: Antifungal activity against Saccharomyces cerevisiae ATCC 9763 diameter of zone inhibition incubated for 24 hrs by CLSI disc diffusion method; type: functional
# Procedure, shortened: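 Disc-diffusion run on Mueller-Hinton II agar with 2% glucose and 0.5 mg/L methylene blue, using compounds in DMSO. Yeast was precultured on Sabouraud dextrose agar (24–48 h, 30 °C). Zones read after 24 h at 35 °C.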
# Escherichia coli = assay: Antibacterial activity against Escherichia coli ATCC 25922 assessed as diameter of zone inhibition measured after 18 hrs by CLSI disc diffusion method; type: functional; procedure, shortened: as §2
# [2] = system: Staphylococcus epidermidis; assay: Antibacterial activity against Staphylococcus epidermidis ATCC 12228 assessed as diameter of zone inhibition measured after 18 hrs by CLSI disc diffusion method; type: functional; procedure, shortened: as §2
# Serratia marcescens = details: ATCC 13880
# Pichia kudriavzevii = assay: Antifungal activity against Candida krusei ATCC 6258 assessed as diameter of zone inhibition incubated for 24 hrs by CLSI disc diffusion method; type: functional; procedure, shortened: as §1
# [3] = system: Stenotrophomonas maltophilia; assay: Antibacterial activity against Stenotrophomonas maltophilia ATCC 13637 assessed as diameter of zone inhibition measured after 18 hrs by CLSI disc diffusion method; type: functional; procedure, shortened: as §2
# Burkholderia cepacia = assay: Antibacterial activity against Burkholderia cepacia ATCC 25416 assessed as diameter of zone inhibition measured after 18 hrs by CLSI disc diffusion method; type: functional; procedure, shortened: as §2
# Enterococcus faecalis = assay: Antibacterial activity against Enterococcus faecalis ATCC 29212 assessed as diameter of zone inhibition measured after 18 hrs by CLSI disc diffusion method; type: functional; procedure, shortened: as §2
# [4] = system: Bordetella bronchiseptica; assay: Antibacterial activity against Bordetella bronchiseptica ATCC 4617 assessed as diameter of zone inhibition measured after 18 hrs by CLSI disc diffusion method; type: functional; procedure, shortened: as §2
# [5] = system: Meyerozyma guilliermondii; assay: Antifungal activity against Candida guilliermondii IBA 155 assessed as diameter of zone inhibition incubated for 24 hrs by CLSI disc diffusion method; type: functional; procedure, shortened: as §1
# Enterobacter cloacae = assay: Antibacterial activity against Enterobacter cloacae DSM 6234 assessed as diameter of zone inhibition measured after 18 hrs by CLSI disc diffusion method; type: functional; procedure, shortened: as §2
# Bacillus subtilis = assay: Antibacterial activity against Bacillus subtilis ATCC 6633 assessed as diameter of zone inhibition measured after 18 hrs by CLSI disc diffusion method; type: functional; procedure, shortened: as §2
# Proteus mirabilis = assay: Antibacterial activity against Proteus mirabilis ATCC 12453 assessed as diameter of zone inhibition measured after 18 hrs by CLSI disc diffusion method; type: functional; procedure, shortened: as §2
# Candida parapsilosis = assay: Antifungal activity against Candida parapsilosis ATCC 22019 assessed as diameter of zone inhibition incubated for 24 hrs by CLSI disc diffusion method; type: functional; procedure, shortened: as §1
# Enterococcus faecium = assay: Antibacterial activity against Enterococcus faecium ATCC 6057 assessed as diameter of zone inhibition measured after 18 hrs by CLSI disc diffusion method; type: functional; procedure, shortened: as §2
# Pseudomonas aeruginosa = assay: Antibacterial activity against Pseudomonas aeruginosa ATCC 27853 assessed as diameter of zone inhibition measured after 18 hrs by CLSI disc diffusion method; type: functional, organism-based; procedure, shortened: as §2
# Acinetobacter baumannii = assay: Antibacterial activity against Acinetobacter baumannii ATCC 19606 assessed as diameter of zone inhibition measured after 18 hrs by CLSI disc diffusion method; type: functional; procedure, shortened: as §2
compound,measurement,setting,value
C[Si]1(C)OB(O)c2cccc(Cl)c21,diameter of the inhibition zone (DIZ),Candida albicans,17 mm
same,DIZ,Klebsiella pneumoniae,inactive
same,diameter of the inhibition zone (DIZ),Staphylococcus aureus,34 mm
same,diameter of the inhibition zone (DIZ),Candida tropicalis,12 mm
same,pKa,[1],6.5
same,diameter of the inhibition zone (DIZ),Saccharomyces cerevisiae,30 mm
same,diameter of the inhibition zone (DIZ),Escherichia coli,inactive
same,diameter of the inhibition zone (DIZ),[2],33 mm
same,DIZ,Serratia marcescens,inactive
same,diameter of the inhibition zone (DIZ),Pichia kudriavzevii,17 mm
same,diameter of the inhibition zone (DIZ),[3],13 mm
same,diameter of the inhibition zone (DIZ),Burkholderia cepacia,inactive
same,diameter of the inhibition zone (DIZ),Enterococcus faecalis,15 mm
same,diameter of the inhibition zone (DIZ),[4],inactive
same,diameter of the inhibition zone (DIZ),[5],25 mm
same,diameter of the inhibition zone (DIZ),Enterobacter cloacae,inactive
same,diameter of the inhibition zone (DIZ),Bacillus subtilis,32 mm
same,diameter of the inhibition zone (DIZ),Proteus mirabilis,19 mm
same,diameter of the inhibition zone (DIZ),Candida parapsilosis,12 mm
same,diameter of the inhibition zone (DIZ),Enterococcus faecium,20 mm
same,diameter of the inhibition zone (DIZ),Pseudomonas aeruginosa,inactive
same,diameter of the inhibition zone (DIZ),Acinetobacter baumannii,inactive
